The text below walks through data of ChEMBL document CHEMBL4229344 (Eur J Med Chem, 2018).

Each structure is given as a SMILES string. The source made the active and inactive calls. No cut-off for these calls is given here.

Data set [1] addresses Tyrosine-protein kinase Blk (Homo sapiens) (UniProt P51451). As to the kind of experiment: Binding affinity to wild-type human partial length BLK (G211 to L503 residues) expressed in bacterial expression system assessed as residual binding level at 1 uM by Kinomescan method relative to control. The procedure, abridged:
(§1)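 Single-concentration KINOMEscan (DiscoverX) binding screen at 1 μM against a panel of 468 purified kinases and mutants. The read-out is binding relative to control.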

In data set [2] the target is Phosphatidylinositol 4-phosphate 3-kinase C2 domain-containing subunit beta (Homo sapiens) (UniProt O00750). As to the kind of experiment: Binding affinity to wild-type human partial length PIK3C2B (M1 to L1634 residues) expressed in mammalian expression system assessed as residual binding level at 1 uM by Kinomescan method relative to control.
The target of data set [3] is Serine/threonine-protein kinase SIK3 (Homo sapiens) (UniProt Q9Y2K2). Description: Binding affinity to wild-type human partial length QSK (A90 to L395 residues) expressed in mammalian expression system assessed as residual binding level at 1 uM by Kinomescan method relative to control.
Data set [4] deals with Calcium/calmodulin-dependent protein kinase type II subunit gamma (Homo sapiens) (UniProt Q13555). As to the kind of experiment: Binding affinity to wild-type human partial length CAMK2G (R9 to A303 residues) expressed in bacterial expression system assessed as residual binding level at 1 uM by Kinomescan method relative to control.
The target in data set [5] is Tyrosine-protein kinase ABL1 (Homo sapiens, UniProt P00519). As to the kind of experiment: Binding affinity to wild-type human non-phosphorylated ABL1 (S229 to K512 residues) expressed in mammalian expression system assessed as residual binding level at 1 uM by Kinomescan method relative to control. The procedure, abridged: as §1
Data set [6] addresses ALK tyrosine kinase receptor (Homo sapiens) (UniProt Q9UM73). Description: Binding affinity to wild-type human partial length ALK (I1088 to E1409 residues) expressed in mammalian expression system assessed as residual binding level at 1 uM by Kinomescan method relative to control. An outline of the steps:
as §1

The subject of data set [7] is EOL1. Description: Antitumor activity against human EOL-1 cells xenografted in nu/nu mouse assessed as reduction in tumor cell proliferation at 25 to 100 mg/kg/day, ip by KI-67-staining based microscopic analysis. The format is functional, organism-based. The procedure, abridged: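 Female nu/nu mice (6 weeks) given subcutaneous right-flank injection of 5 million EOL-1 cells in PBS/Matrigel 1:1. At 200–400 mm3 tumors, randomized to groups of 6 and dosed daily i.p. for 14 days at 25, 50 or 100 mg/kg/d in 0.5% methylcellulose/0.4% Tween80. Tumor volume = W²×L/2, measured daily.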

The target of data set [8] is Serine/threonine-protein kinase 33 (Homo sapiens) (UniProt Q9BYT3). Description: Binding affinity to wild-type human full length STK33 (M1 to L514 residues) expressed in bacterial expression system assessed as residual binding level at 1 uM by Kinomescan method relative to control. An outline of the steps: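 KINOMEscan competition binding against 468 purified kinases/mutants, test compound at 1 µM; residual binding relative to control.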

For data set [9], the target named is Cyclin-dependent kinase 14 (Homo sapiens) (UniProt O94921). As to the kind of experiment: Binding affinity to wild-type human full length PFTK1 (M1 to H451 residues) expressed in bacterial expression system assessed as residual binding level at 1 uM by Kinomescan method relative to control. The procedure, abridged: as §1
The target in data set [10] is Ribosomal protein S6 kinase alpha-2 (Homo sapiens) (UniProt Q15349). As to the kind of experiment: Binding affinity to wild-type human partial length C-terminal RSK3 kinase domain 2 (V403 to K700 residues) expressed in bacterial expression system assessed as residual binding level at 1 uM by Kinomescan method relative to control.
For data set [11], the target named is Serine/threonine-protein kinase PAK 1 (Homo sapiens) (UniProt Q13153). As to the kind of experiment: Binding affinity to wild-type human partial length PAK1 (S149 to H545 residues) expressed in bacterial expression system assessed as residual binding level at 1 uM by Kinomescan method relative to control.
Data set [12] deals with Ribosomal protein S6 kinase alpha-6 (Homo sapiens) (UniProt Q9UK32). Description: Binding affinity to wild-type human partial length N-terminal RSK4 kinase domain 1 (M1 to E397 residues) expressed in mammalian expression system assessed as residual binding level at 1 uM by Kinomescan method relative to control.
The test system of data set [13] is ALK tyrosine kinase receptor (Homo sapiens), Q9UM73 [L1196M]. As to the kind of experiment: Binding affinity to wild-type human partial length ALK L1196M mutant (I1088 to E1409 residues) expressed in mammalian expression system assessed as residual binding level at 1 uM by Kinomescan method relative to control. An outline of the steps: as §1
Data set [14] can be described thus: Half life in Sprague-Dawley rat at 10 mg/kg, po. The format is ADME, organism-based. The following applies: in vivo.
The subject of data set [15] is EOL1. As to the kind of experiment: Induction of apoptosis in human EOL-1 cells assessed as cleaved caspase3 expression level at 3 to 100 nM after 24 hrs by Western blot analysis. The format is functional, cell-based. An outline of the steps:
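Cells exposed to compound or DMSO for the stated periods, then lysed and immunoblotted for PARP and caspase-3 cleavage, with β-actin as loading control. NCI-H1703 stimulation used PDGF AA at 100 ng/mL.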

Data set [16] addresses Platelet-derived growth factor receptor alpha (Homo sapiens, UniProt P16234). Description: Inhibition of PDGFRalpha autophosphorylation at Y754 residue in human EOL-1 cells up to 300 nM after 2 hrs by Western blot method. It counts as cell-based.
Data set [17] relates to Receptor-type tyrosine-protein kinase FLT3 (Homo sapiens), P36888 [N841I]. As to the kind of experiment: Binding affinity to human partial length FLT3 N841I mutant (V592 to Y969 residues) expressed in bacterial expression system assessed as residual binding level at 1 uM by Kinomescan method relative to control. The procedure, abridged:
(§2)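 Kinome-wide single-concentration binding screen (KINOMEscan) at 1 μM against a panel of 468 purified kinases and mutants. Read-out is relative binding of each kinase compared with control. Selectivity across the panel was summarised as an S(10) score.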

In data set [18] the test system is Serine/threonine-protein kinase B-raf (Homo sapiens), P15056 [V600E]. As to the kind of experiment: Binding affinity to human partial length BRAF V600E mutant (S429 to E741 residues) expressed in mammalian expression system assessed as residual binding level at 1 uM by Kinomescan method relative to control. An outline of the steps: as §2
For data set [19], the target named is Tyrosine-protein kinase ZAP-70 (Homo sapiens) (UniProt P43403). As to the kind of experiment: Binding affinity to wild-type human partial length ZAP70 (D20 to G299 residues) expressed in mammalian expression system assessed as residual binding level at 1 uM by Kinomescan method relative to control.
The subject of data set [20] is Tyrosine-protein kinase ABL1 (Homo sapiens), P00519 [T315I]. Description: Binding affinity to human non-phosphorylated ABL1 T315I mutant (S229 to K512 residues) expressed in mammalian expression system assessed as residual binding level at 1 uM by Kinomescan method relative to control. An outline of the steps: as §2
The target of data set [21] is Serine/threonine-protein kinase RIO2 (Homo sapiens) (UniProt Q9BVS4). Description: Binding affinity to wild-type human partial length RIOK2 (M1 to D313 residues) expressed in mammalian expression system assessed as residual binding level at 1 uM by Kinomescan method relative to control. The procedure, abridged: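 KINOMEscan competition binding against a panel of 468 purified kinases/mutants, compound tested at 1 μM; readout is relative binding activity versus control.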

Cyclin-dependent kinase 14 (Homo sapiens), sequence (O94921 whole entry, the tested form may be a part): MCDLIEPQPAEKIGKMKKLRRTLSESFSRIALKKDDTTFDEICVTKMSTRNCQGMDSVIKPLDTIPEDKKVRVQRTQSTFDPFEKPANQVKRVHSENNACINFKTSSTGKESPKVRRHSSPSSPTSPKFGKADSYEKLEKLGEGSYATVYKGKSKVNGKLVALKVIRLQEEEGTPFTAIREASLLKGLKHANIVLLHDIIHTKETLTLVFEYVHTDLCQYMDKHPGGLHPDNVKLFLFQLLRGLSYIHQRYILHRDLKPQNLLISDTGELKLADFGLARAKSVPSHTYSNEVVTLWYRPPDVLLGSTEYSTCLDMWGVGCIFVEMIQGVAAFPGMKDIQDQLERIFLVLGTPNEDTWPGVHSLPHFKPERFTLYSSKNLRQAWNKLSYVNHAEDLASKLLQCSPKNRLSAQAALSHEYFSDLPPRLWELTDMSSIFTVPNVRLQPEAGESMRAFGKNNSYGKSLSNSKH
ALK tyrosine kinase receptor (Homo sapiens), sequence (Q9UM73 19-1620 limits assumed): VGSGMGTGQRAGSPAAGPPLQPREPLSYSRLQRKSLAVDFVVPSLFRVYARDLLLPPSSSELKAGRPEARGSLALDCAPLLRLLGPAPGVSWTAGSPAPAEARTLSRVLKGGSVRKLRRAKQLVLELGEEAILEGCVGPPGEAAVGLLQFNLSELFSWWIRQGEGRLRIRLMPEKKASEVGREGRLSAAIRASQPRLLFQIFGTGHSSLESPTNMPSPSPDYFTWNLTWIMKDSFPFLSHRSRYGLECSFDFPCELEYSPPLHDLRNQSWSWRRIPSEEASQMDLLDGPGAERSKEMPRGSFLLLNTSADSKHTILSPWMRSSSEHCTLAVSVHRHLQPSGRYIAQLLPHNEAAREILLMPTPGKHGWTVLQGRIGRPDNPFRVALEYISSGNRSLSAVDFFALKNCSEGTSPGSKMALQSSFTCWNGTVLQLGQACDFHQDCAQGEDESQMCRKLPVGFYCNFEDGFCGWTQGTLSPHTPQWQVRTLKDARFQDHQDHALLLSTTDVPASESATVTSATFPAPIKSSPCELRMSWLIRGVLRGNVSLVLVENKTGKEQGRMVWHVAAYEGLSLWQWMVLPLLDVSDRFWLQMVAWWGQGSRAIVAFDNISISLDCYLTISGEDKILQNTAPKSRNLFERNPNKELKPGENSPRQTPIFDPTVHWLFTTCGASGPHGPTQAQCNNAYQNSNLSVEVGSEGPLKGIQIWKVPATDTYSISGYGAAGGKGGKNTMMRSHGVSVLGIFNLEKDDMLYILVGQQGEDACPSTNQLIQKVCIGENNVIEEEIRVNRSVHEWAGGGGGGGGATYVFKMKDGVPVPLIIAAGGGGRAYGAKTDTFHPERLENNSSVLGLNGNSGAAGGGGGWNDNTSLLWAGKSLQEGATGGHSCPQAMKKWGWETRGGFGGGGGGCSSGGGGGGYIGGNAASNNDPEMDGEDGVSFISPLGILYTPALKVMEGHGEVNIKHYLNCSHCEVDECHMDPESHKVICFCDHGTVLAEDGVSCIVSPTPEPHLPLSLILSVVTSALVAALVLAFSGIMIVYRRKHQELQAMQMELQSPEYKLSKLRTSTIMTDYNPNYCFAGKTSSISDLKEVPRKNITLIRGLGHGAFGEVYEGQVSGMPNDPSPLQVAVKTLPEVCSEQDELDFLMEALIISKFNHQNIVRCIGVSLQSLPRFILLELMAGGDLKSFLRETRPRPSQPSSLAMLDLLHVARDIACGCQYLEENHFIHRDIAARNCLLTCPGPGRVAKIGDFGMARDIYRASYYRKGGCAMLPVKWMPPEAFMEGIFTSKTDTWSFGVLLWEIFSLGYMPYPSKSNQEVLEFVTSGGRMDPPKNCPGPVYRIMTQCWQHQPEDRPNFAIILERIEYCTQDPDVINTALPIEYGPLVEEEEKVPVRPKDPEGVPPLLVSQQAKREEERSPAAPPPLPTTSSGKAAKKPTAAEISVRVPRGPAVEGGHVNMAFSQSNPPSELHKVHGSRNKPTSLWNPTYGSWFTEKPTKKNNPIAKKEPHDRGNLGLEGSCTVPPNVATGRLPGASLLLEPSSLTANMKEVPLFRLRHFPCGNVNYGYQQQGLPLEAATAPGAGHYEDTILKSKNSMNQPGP
Serine/threonine-protein kinase SIK3 (Homo sapiens), sequence (Q9Y2K2 whole entry, looked up, the tested form may be a part): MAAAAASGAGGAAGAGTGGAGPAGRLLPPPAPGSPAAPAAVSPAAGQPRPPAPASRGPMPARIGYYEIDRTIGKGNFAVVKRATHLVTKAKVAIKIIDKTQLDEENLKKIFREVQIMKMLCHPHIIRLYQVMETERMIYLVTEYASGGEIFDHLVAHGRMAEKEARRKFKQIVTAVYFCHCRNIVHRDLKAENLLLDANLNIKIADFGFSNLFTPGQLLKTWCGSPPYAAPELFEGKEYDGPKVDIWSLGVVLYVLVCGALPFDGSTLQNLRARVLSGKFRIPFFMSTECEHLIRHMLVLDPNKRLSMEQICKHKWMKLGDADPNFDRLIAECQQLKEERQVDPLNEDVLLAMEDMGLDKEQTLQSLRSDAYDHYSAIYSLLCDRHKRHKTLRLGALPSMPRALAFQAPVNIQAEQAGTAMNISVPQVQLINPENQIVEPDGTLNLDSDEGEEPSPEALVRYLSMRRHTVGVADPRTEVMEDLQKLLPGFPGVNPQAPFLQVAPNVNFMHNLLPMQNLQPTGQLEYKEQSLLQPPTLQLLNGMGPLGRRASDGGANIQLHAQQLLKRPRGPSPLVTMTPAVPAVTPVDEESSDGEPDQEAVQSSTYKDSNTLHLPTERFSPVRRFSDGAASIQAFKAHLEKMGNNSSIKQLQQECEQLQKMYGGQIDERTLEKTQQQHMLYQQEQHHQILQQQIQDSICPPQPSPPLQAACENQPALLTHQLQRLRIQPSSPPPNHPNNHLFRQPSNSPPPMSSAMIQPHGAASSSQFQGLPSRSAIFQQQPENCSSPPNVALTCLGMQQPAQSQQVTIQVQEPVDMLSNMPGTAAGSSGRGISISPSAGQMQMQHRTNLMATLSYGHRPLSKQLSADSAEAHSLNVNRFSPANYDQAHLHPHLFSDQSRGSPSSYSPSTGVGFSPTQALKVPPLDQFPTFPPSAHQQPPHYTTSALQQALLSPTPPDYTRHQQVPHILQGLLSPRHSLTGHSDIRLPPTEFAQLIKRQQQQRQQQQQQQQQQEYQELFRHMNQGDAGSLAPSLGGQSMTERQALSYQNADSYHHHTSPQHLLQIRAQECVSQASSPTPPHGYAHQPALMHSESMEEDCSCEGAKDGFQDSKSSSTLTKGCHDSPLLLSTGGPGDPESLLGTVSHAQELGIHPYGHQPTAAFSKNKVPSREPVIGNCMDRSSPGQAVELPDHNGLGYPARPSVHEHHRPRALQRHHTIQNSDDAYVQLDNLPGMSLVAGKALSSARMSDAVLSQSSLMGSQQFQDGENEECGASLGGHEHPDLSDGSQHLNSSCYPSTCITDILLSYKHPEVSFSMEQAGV
Platelet-derived growth factor receptor alpha, sequence (P16234 whole entry, the tested form may be a part): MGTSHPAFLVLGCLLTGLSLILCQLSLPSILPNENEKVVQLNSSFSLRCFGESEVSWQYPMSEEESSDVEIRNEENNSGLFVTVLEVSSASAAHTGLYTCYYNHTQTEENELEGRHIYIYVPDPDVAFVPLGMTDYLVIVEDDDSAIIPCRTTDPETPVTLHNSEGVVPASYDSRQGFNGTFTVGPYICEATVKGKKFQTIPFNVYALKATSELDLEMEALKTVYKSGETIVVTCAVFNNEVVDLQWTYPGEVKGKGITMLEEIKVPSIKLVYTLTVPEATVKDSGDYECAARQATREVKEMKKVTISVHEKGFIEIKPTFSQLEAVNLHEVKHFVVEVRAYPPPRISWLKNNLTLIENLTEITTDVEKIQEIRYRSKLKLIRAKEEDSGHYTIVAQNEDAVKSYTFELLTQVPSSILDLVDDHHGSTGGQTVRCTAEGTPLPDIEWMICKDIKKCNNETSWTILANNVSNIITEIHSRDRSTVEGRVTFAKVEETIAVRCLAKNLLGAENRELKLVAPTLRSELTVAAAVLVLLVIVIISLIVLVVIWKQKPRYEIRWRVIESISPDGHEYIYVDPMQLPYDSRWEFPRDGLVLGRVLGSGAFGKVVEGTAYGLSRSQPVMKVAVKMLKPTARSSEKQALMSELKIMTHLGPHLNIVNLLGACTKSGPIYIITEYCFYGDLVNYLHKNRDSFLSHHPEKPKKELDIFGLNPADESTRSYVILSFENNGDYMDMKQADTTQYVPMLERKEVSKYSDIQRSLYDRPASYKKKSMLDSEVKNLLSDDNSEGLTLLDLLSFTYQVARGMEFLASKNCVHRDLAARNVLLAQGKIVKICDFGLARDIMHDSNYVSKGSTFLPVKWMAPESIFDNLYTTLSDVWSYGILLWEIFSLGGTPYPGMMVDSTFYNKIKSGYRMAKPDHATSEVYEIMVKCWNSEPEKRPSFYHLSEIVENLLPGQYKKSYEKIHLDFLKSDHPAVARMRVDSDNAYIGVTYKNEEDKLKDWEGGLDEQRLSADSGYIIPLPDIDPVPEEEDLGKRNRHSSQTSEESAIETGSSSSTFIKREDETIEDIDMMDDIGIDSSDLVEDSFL
Tyrosine-protein kinase Blk (Homo sapiens), sequence (P51451 2-505 limits assumed): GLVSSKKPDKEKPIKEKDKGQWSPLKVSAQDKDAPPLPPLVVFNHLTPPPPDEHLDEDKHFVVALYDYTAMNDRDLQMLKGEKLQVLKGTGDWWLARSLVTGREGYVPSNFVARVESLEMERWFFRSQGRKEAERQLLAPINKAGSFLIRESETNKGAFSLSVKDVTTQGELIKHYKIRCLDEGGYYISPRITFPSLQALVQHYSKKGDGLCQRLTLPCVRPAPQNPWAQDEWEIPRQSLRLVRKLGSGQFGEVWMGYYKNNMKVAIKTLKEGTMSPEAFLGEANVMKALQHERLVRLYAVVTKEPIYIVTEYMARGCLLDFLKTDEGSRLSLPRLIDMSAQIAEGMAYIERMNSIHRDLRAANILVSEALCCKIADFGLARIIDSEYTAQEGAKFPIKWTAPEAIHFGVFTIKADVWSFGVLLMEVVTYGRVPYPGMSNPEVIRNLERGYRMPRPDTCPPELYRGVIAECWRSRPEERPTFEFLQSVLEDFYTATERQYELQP

With `Cc1ccc(NC(=O)c2ccc(CN(CCN(C)C)C(=O)c3cccnc3)cc2)cc1Nc1nccc(-c2cccnc2)n1`, the Activity in data set [1] stood at 95%; in data set [2] it was 97%; in data set [3], 96%; in data set [4] it was 93%; in data set [5] it was 4.9%; in data set [6], 100%. Further, the Activity in [8] amounted to 89%; in data set [9] it was 90%; in data set [10], 88%; in data set [11], 95%; in data set [12], 100%; in data set [13], 100%. Also, the Activity in [17] came to 100%; in data set [18], 49%; in [19] it was 100%; in [20], 100%; in [21] it was 87%. Besides, the outcome in the data set with EOL1 [7] and in the data set with EOL1 [15] was Active. The same molecule showed a half-life in data set [14] of 2.03 h. Moreover, the inhibition result in data set [16] was “inactive”.
